According to ChEMBL document CHEMBL1821639, “Exploring Left-Hand-Side substitutions in the benzoxazinone series of 4-amino-piperidine bacterial type IIa topoisomerase inhibitors” (Bioorg Med Chem Lett, 2011):
In brackets after ≈: the same amount, converted by molar mass.

How the values were obtained:
[1] = test system: Pseudomonas aeruginosa; assay: Antibacterial activity against Pseudomonas aeruginosa after 24 hrs by CLSI method; format: functional
In short: (§1)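 Broth dilution per CLSI; compounds in DMSO, 10 doubling dilutions. Organisms grown overnight on agar, suspended in suitable liquid medium to 0.5 McFarland, then diluted 1 in 10 for final inoculum.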

[2] = test system: Escherichia coli; assay: Antibacterial activity against Escherichia coli after 24 hrs by CLSI method; format: functional; in short: as §1
[3] = test system: Escherichia coli; assay: Antibacterial activity against TolC-deficient Escherichia coli after 24 hrs by CLSI method; format: functional; in short: as §1
[4] = test system: Streptococcus pyogenes; assay: Antibacterial activity against Streptococcus pyogenes after 24 hrs by CLSI method; format: functional; in short: as §1
[5] = test system: Haemophilus influenzae; assay: Antibacterial activity against Haemophilus influenzae after 24 hrs by CLSI method; format: functional; in short: as §1
[6] = Lipophilicity, log D of the compound by shake flask method using LC-MS analysis; format: physicochemical; conditions: octanol/water
In short: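 Shake-flask partitioning, experimental, with LC–MS quantitation.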

[7] = test system: Moraxella catarrhalis; assay: Antibacterial activity against Moraxella catarrhalis after 24 hrs by CLSI method; format: functional; in short: as §1
[8] = test system: Staphylococcus aureus; assay: Antibacterial activity against Staphylococcus aureus after 24 hrs by CLSI method; format: functional; in short: as §1
[9] = test system: Streptococcus pneumoniae; assay: Antibacterial activity against Streptococcus pneumoniae after 24 hrs by CLSI method; format: functional; in short: as §1
[10] = Inhibition of ParC in reconstituted Escherichia coli ParC/ParE assessed as ParE ATPase activity after 24 hrs by ammonium molybdate/malachite green method
[11] = test system: Klebsiella pneumoniae; assay: Antibacterial activity against Klebsiella pneumoniae after 24 hrs by CLSI method; format: functional; in short: as §1
[12] = Inhibition of Escherichia coli DNA gyrase supercoiling activity
[13] = target: Voltage-gated inwardly rectifying potassium channel KCNH2 (Homo sapiens, UniProt Q12809); assay: Inhibition of human ERG by electrophysiological assay
Voltage-gated inwardly rectifying potassium channel KCNH2, sequence (Q12809 whole entry): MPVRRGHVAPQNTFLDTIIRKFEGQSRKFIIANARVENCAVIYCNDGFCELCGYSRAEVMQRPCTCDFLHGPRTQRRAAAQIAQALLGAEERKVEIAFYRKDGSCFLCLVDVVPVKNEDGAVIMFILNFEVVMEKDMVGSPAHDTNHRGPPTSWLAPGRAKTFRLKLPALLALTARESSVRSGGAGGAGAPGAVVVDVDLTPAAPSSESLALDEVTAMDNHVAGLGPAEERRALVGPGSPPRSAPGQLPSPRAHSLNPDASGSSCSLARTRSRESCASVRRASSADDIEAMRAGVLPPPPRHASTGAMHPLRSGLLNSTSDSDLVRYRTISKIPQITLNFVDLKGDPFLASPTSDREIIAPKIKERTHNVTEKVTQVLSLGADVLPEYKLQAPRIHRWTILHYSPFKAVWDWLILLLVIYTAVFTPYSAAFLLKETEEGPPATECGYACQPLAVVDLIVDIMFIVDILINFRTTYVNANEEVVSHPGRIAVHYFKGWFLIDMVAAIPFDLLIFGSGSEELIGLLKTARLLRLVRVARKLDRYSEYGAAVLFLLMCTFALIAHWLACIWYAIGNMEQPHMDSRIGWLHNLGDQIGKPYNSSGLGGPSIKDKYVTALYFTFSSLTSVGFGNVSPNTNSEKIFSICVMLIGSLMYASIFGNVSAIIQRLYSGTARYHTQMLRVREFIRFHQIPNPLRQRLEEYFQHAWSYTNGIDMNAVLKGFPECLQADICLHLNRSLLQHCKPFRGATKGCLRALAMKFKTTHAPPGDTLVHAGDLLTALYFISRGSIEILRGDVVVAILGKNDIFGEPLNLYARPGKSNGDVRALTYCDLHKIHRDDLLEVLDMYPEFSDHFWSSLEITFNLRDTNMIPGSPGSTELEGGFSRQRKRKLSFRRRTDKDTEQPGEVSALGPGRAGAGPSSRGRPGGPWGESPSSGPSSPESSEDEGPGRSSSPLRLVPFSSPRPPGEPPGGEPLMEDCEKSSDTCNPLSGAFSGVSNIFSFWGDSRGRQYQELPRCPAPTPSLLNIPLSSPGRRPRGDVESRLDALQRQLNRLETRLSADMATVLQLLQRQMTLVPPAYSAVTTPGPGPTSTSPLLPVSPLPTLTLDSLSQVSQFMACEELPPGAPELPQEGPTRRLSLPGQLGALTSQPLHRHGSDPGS

## CN(C)S(=O)(=O)c1ccc2c(c1)N(CCN1CCC(NCc3ccc4c(n3)NC(=O)CO4)CC1)C(=O)CO2
[1]
  MIC: > 14.6 µM
[2]
  MIC: > 14.6 µM
[3]
  MIC: 7.3 µM (≈ 3.98 µg/mL)
[4]
  MIC: > 14.6 µM
[5]
  MIC: 14.7 µM (≈ 8.01 µg/mL)
[6]
  logD: 0.2
[7]
  MIC: > 14.6 µM
[8]
  MIC: > 14.6 µM
[9]
  MIC: > 14.6 µM

## CCS(=O)(=O)c1ccc2c(c1)N(CCN1CCC(NCc3ccc4c(n3)NC(=O)CO4)CC1)C(=O)CO2
[1]
  MIC: > 15.1 µM
[2]
  MIC: > 15.1 µM
[3]
  MIC: 1.9 µM (≈ 1.01 µg/mL)
[4]
  MIC: 15.1 µM (≈ 8 µg/mL)
[5]
  MIC: 7.6 µM (≈ 4.03 µg/mL)
[6]
  logD: -0.1
[7]
  MIC: 7.6 µM (≈ 4.03 µg/mL)
[8]
  MIC: > 15.1 µM
[9]
  MIC: > 15.1 µM

## CC(=O)c1ccc2c(c1)N(CCN1CCC(NCc3ccc4c(n3)NC(=O)CO4)CC1)C(=O)CO2
[1]
  MIC: 16.7 µM (≈ 8.01 µg/mL)
[2]
  MIC: 2.1 µM (≈ 1.01 µg/mL)
[3]
  MIC: 0.1 µM (≈ 0.048 µg/mL)
[4]
  MIC: 1 µM (≈ 0.48 µg/mL)
[5]
  MIC: 0.3 µM (≈ 0.144 µg/mL)
[6]
  logD: 0.4
[7]
  MIC: 0.3 µM (≈ 0.144 µg/mL)
[8]
  MIC: 1 µM (≈ 0.48 µg/mL)
[9]
  MIC: 2.1 µM (≈ 1.01 µg/mL)

## O=C1COc2ccc(CNC3CCN(CCN4C(=O)COc5ccc(O)cc54)CC3)nc2N1
[1]
  MIC: 17.7 µM (≈ 8.03 µg/mL)
[2]
  MIC: 4.4 µM (≈ 2 µg/mL)
[3]
  MIC: 0.1 µM (≈ 0.0453 µg/mL)
[4]
  MIC: 1.1 µM (≈ 0.499 µg/mL)
[10]
  IC50: 36 nM
[5]
  MIC: 0.3 µM (≈ 0.136 µg/mL)
[6]
  logD: 0.5
[7]
  MIC: 0.1 µM (≈ 0.0453 µg/mL)
[11]
  MIC: > 17.7 µM
[8]
  MIC: 17.7 µM (≈ 8.03 µg/mL)
[9]
  MIC: 8.8 µM (≈ 3.99 µg/mL)

## CS(=O)(=O)c1ccc2c(c1)N(CCN1CCC(NCc3ccc4c(n3)NC(=O)CO4)CC1)C(=O)CO2
[1]
  MIC: > 15.5 µM
[2]
  MIC: > 15.5 µM
[3]
  MIC: 1 µM (≈ 0.516 µg/mL)
[4]
  MIC: 15.5 µM (≈ 7.99 µg/mL)
[5]
  MIC: 3.9 µM (≈ 2.01 µg/mL)
[6]
  logD: -0.5
[7]
  MIC: 3.9 µM (≈ 2.01 µg/mL)
[8]
  MIC: > 15.5 µM
[9]
  MIC: 15.5 µM (≈ 7.99 µg/mL)

## O=C1COc2ccc(CNC3CCN(CCN4C(=O)COc5ccc(F)cc54)CC3)nc2N1
[1]
  MIC: 6.2 µM (≈ 2.82 µg/mL)
[2]
  MIC: 0.6 µM (≈ 0.273 µg/mL)
[3]
  MIC: 0.1 µM (≈ 0.0455 µg/mL)
[4]
  MIC: 0.5 µM (≈ 0.228 µg/mL)
[5]
  MIC: 0.1 µM (≈ 0.0455 µg/mL)
[6]
  logD: 0.9
[8]
  MIC: 0.6 µM (≈ 0.273 µg/mL)
[9]
  MIC: 1.1 µM (≈ 0.501 µg/mL)

## N#Cc1ccc2c(c1)N(CCN1CCC(NCc3ccc4c(n3)NC(=O)CO4)CC1)C(=O)CO2
[1]
  MIC: 3.8 µM (≈ 1.76 µg/mL)
[2]
  MIC: 0.5 µM (≈ 0.231 µg/mL)
[3]
  MIC: < 0.02 µM
[4]
  MIC: 0.3 µM (≈ 0.139 µg/mL)
[10]
  IC50: 36 nM
[12]
  IC50: 3.2 nM
[5]
  MIC: 0.1 µM (≈ 0.0463 µg/mL)
[6]
  logD: 0.2
[11]
  MIC: 4.3 µM (≈ 1.99 µg/mL)
[8]
  MIC: 0.3 µM (≈ 0.139 µg/mL)
[9]
  MIC: 0.8 µM (≈ 0.37 µg/mL)

## O=C1COc2ccc(CNC3CCN(CCN4C(=O)COc5ccc(Br)cc54)CC3)nc2N1
[1]
  MIC: 7.7 µM (≈ 3.98 µg/mL)
[2]
  MIC: 0.5 µM (≈ 0.258 µg/mL)
[3]
  MIC: < 0.02 µM
[10]
  IC50: 18 nM
[5]
  MIC: 0.1 µM (≈ 0.0516 µg/mL)
[6]
  logD: 1.4
[7]
  MIC: < 0.015 µM
[11]
  MIC: 3.9 µM (≈ 2.01 µg/mL)
[8]
  MIC: 0.1 µM (≈ 0.0516 µg/mL)
[9]
  MIC: 0.3 µM (≈ 0.155 µg/mL)

## COC(=O)c1ccc2c(c1)N(CCN1CCC(NCc3ccc4c(n3)NC(=O)CO4)CC1)C(=O)CO2
[1]
  MIC: > 16.1 µM
[2]
  MIC: 4 µM (≈ 1.98 µg/mL)
[3]
  MIC: 0.1 µM (≈ 0.0496 µg/mL)
[4]
  MIC: 2 µM (≈ 0.991 µg/mL)
[10]
  IC50: 78 nM
[5]
  MIC: 0.5 µM (≈ 0.248 µg/mL)
[6]
  logD: 0.8
[7]
  MIC: 0.1 µM (≈ 0.0496 µg/mL)
[11]
  MIC: 16.1 µM (≈ 7.98 µg/mL)
[8]
  MIC: 1 µM (≈ 0.496 µg/mL)
[9]
  MIC: 8.1 µM (≈ 4.01 µg/mL)

## O=C1COc2ccc(CNC3CCN(CCN4C(=O)COc5ccc(-n6cnnn6)cc54)CC3)nc2N1
[1]
  MIC: > 10.9 µM
[2]
  MIC: > 10.9 µM
[3]
  MIC: > 10.9 µM
[4]
  MIC: > 10.9 µM
[10]
  IC50: 353 nM
[5]
  MIC: > 10.9 µM
[6]
  logD: -0.8
[7]
  MIC: > 10.9 µM
[11]
  MIC: > 10.9 µM
[13]
  IC50: > 100 µM
[8]
  MIC: > 10.9 µM
[9]
  MIC: > 10.9 µM

## O=C1COc2ccc(CNC3CCN(CCN4C(=O)COc5ccc(C(=O)O)cc54)CC3)nc2N1
[1]
  MIC: > 13.5 µM
[2]
  MIC: > 13.5 µM
[3]
  MIC: > 12.7 µM
[4]
  MIC: > 13.5 µM
[10]
  IC50: 4680 nM
[5]
  MIC: > 13.5 µM
[6]
  logD: -1.6
[7]
  MIC: > 13.5 µM
[11]
  MIC: > 13.5 µM
[8]
  MIC: > 13.5 µM
[9]
  MIC: > 13.5 µM

## O=C1COc2ccc(CNC3CCN(CCN4C(=O)COc5ccc([N+](=O)[O-])cc54)CC3)nc2N1
[1]
  MIC: 5.9 µM (≈ 2.85 µg/mL)
[2]
  MIC: 0.5 µM (≈ 0.241 µg/mL)
[3]
  MIC: < 0.02 µM
[4]
  MIC: 0.3 µM (≈ 0.145 µg/mL)
[5]
  MIC: 0.1 µM (≈ 0.0482 µg/mL)
[8]
  MIC: 0.3 µM (≈ 0.145 µg/mL)
[9]
  MIC: 0.5 µM (≈ 0.241 µg/mL)

## O=C1COc2ccc(CNC3CCN(CCN4C(=O)COc5ccc(OC(F)(F)F)cc54)CC3)nc2N1
[1]
  MIC: 15.3 µM (≈ 7.98 µg/mL)
[2]
  MIC: 3.8 µM (≈ 1.98 µg/mL)
[3]
  MIC: 0.1 µM (≈ 0.0521 µg/mL)
[4]
  MIC: 1 µM (≈ 0.521 µg/mL)
[5]
  MIC: 0.1 µM (≈ 0.0521 µg/mL)
[6]
  logD: 1.8
[7]
  MIC: 0.1 µM (≈ 0.0521 µg/mL)
[8]
  MIC: 1 µM (≈ 0.521 µg/mL)
[9]
  MIC: 1 µM (≈ 0.521 µg/mL)

## COc1ccc2c(c1)N(CCN1CCC(NCc3ccc4c(n3)NC(=O)CO4)CC1)C(=O)CO2
[1]
  MIC: 8.6 µM (≈ 4.02 µg/mL)
[2]
  MIC: 0.5 µM (≈ 0.234 µg/mL)
[3]
  MIC: 0.1 µM (≈ 0.0468 µg/mL)
[12]
  IC50: 5 nM
[5]
  MIC: 0.1 µM (≈ 0.0468 µg/mL)
[6]
  logD: 0.9
[7]
  MIC: 0.1 µM (≈ 0.0468 µg/mL)
[8]
  MIC: 0.3 µM (≈ 0.14 µg/mL)
[9]
  MIC: 1.1 µM (≈ 0.514 µg/mL)

## CC(O)c1ccc2c(c1)N(CCN1CCC(NCc3ccc4c(n3)NC(=O)CO4)CC1)C(=O)CO2 (configuration not stated)
[1]
  MIC: > 16.6 µM
[2]
  MIC: > 16.6 µM
[3]
  MIC: 1.1 µM (≈ 0.53 µg/mL)
[4]
  MIC: > 16.6 µM
[5]
  MIC: 4.2 µM (≈ 2.02 µg/mL)
[6]
  logD: 0.3
[7]
  MIC: > 16.6 µM
[11]
  MIC: > 16.6 µM
[8]
  MIC: > 16.6 µM
[9]
  MIC: > 16.6 µM

## O=C1COc2ccc(CNC3CCN(CCN4C(=O)COc5ccc(-c6ccco6)cc54)CC3)nc2N1
[1]
  MIC: 15.9 µM (≈ 8.01 µg/mL)
[2]
  MIC: 2 µM (≈ 1.01 µg/mL)
[3]
  MIC: 0.06 µM (≈ 0.0302 µg/mL)
[4]
  MIC: 2 µM (≈ 1.01 µg/mL)
[10]
  IC50: 18 nM
[5]
  MIC: 0.3 µM (≈ 0.151 µg/mL)
[6]
  logD: 2.2
[7]
  MIC: 0.06 µM (≈ 0.0302 µg/mL)
[11]
  MIC: 15.9 µM (≈ 8.01 µg/mL)
[8]
  MIC: 0.5 µM (≈ 0.252 µg/mL)
[9]
  MIC: 0.5 µM (≈ 0.252 µg/mL)

## O=C1COc2ccc(CNC3CCN(CCN4C(=O)COc5ccc(Cl)cc54)CC3)nc2N1
[1]
  MIC: 4.2 µM (≈ 1.98 µg/mL)
[2]
  MIC: 0.5 µM (≈ 0.236 µg/mL)
[3]
  MIC: < 0.02 µM
[4]
  MIC: 0.5 µM (≈ 0.236 µg/mL)
[10]
  IC50: 23 nM
[5]
  MIC: 0.1 µM (≈ 0.0472 µg/mL)
[6]
  logD: 1.3
[7]
  MIC: 0.1 µM (≈ 0.0472 µg/mL)
[8]
  MIC: 0.3 µM (≈ 0.142 µg/mL)
[9]
  MIC: 0.5 µM (≈ 0.236 µg/mL)

## O=C1COc2ccc(CNC3CCN(CCN4C(=O)COc5ccc(NC(=O)C(F)(F)F)cc54)CC3)nc2N1
[1]
  MIC: > 16.1 µM
[2]
  MIC: > 16.1 µM
[3]
  MIC: 8.1 µM (≈ 4.44 µg/mL)
[4]
  MIC: > 16.1 µM
[5]
  MIC: 16.1 µM (≈ 8.83 µg/mL)
[6]
  logD: 0.2
[7]
  MIC: 16.1 µM (≈ 8.83 µg/mL)
[11]
  MIC: > 16.1 µM
[13]
  IC50: > 100 µM
[8]
  MIC: > 16.1 µM
[9]
  MIC: > 16.1 µM
